The nature of data set [1]: Substrate activity at AOC4 in dog serum assessed as compound oxidation by measuring oxidative turnover at 30 uM measured for 40 mins by horseradish peroxidase-coupled amplex red reagent-based fluorometric assay relative to DMSO. The format is ADME, cell-free, Canis lupus familiaris. In outline: (§1)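 Compound oxidation measured without substrate by peroxidase-coupled fluorometric read-out of resorufin formation over 40 min at 37 °C in HEPES buffer. Amplex Red 20 µM, HRP 4 U/ml, test compound at final 30 µM. Enzyme source was human recombinant SSAO or AOC4 from diluted dog serum. Benzylamine at 600 µM served as positive control. Signal is expressed relative to DMSO-only background, so a value near 1 means no turnover.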

The target in data set [2] is T1, Lysyl oxidase homolog 2 (Homo sapiens) (UniProt Q9Y4K0).
T1 sequence (whole entry): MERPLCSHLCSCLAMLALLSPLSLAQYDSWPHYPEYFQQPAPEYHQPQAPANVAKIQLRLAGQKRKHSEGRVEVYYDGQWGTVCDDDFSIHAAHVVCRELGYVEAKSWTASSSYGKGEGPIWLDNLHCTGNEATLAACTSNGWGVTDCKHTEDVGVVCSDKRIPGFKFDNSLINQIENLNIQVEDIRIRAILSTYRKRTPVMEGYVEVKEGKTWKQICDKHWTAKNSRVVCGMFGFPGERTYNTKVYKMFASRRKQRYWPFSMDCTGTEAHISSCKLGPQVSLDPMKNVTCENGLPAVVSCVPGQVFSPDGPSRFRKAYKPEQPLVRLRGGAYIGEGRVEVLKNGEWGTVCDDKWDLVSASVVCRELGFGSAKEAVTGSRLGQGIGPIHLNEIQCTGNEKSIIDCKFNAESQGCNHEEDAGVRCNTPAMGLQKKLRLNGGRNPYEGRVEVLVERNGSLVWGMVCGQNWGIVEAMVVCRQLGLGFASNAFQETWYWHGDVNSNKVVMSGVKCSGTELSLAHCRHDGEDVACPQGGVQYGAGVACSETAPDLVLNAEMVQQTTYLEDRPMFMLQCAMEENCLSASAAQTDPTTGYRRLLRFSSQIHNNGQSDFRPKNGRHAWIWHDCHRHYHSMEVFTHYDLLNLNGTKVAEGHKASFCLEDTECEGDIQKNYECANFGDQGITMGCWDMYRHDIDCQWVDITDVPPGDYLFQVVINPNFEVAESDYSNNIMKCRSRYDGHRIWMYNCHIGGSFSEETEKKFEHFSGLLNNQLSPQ
Nature of the data set: Inhibition of recombinant human C-terminal His-tagged […] (1-774 residues) expressed in mouse myeloma cells assessed as recovery of enzyme activity at 10XIC50 preincubated with bound enzyme for 30 mins followed by drug wash-out and later incubated with putrescine substrate and measured after 30 mins by Amplex-Red oxidation assay. Further details: scale not given: the % may be the effect or the level left. The format is cell-based.

The target of data set [3] is T2, Lysyl oxidase homolog 2 (Homo sapiens, UniProt Q9Y4K0).
T2 sequence (Q9Y4K0 whole entry): T1 sequence (whole entry)
Briefly: Substrate activity at recombinant human C-terminal His-tagged […] (1-774 residues) expressed in mouse myeloma cells assessed as oxidative turnover at 30 uM measured after 30 mins by horseradish peroxidase-coupled amplex red reagent-based fluorescence assay relative to DMSO. It is filed as ADME, cell-based. The following applies: 0.5 h. In outline: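 LOXL2 incubated with compound, no substrate present. Hydrogen peroxide generation read by Amplex Red/HRP fluorescence (ex 565, em 590 nm). Oxidative turnover at 30 min expressed relative to DMSO.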

Data set [4] addresses T3, Amine oxidase [copper-containing] 3 (Homo sapiens, UniProt Q16853).
T3 sequence (Q16853 whole entry): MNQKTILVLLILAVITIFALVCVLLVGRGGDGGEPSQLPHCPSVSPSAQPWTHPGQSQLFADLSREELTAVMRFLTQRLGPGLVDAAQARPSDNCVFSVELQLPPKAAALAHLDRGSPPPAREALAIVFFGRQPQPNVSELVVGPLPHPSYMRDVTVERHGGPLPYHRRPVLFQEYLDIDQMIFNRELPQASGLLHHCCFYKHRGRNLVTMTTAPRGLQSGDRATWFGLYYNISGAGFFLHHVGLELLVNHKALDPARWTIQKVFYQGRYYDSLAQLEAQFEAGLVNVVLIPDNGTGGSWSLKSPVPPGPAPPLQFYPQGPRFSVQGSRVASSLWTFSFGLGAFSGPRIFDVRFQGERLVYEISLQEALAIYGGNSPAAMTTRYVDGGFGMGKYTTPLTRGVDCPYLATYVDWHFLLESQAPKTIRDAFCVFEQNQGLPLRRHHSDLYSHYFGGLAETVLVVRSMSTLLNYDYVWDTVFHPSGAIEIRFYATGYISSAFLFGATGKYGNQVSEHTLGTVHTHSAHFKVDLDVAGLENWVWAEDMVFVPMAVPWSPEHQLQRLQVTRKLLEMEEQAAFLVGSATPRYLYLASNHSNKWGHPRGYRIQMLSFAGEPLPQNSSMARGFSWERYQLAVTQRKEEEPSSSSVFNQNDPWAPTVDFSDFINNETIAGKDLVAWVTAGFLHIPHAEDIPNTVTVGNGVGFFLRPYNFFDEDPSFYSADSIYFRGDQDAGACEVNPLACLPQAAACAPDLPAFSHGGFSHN
Nature of the data set: Substrate activity at recombinant human SSAO assessed as compound oxidation by measuring oxidative turnover at 30 uM measured for 40 mins by horseradish peroxidase-coupled amplex red reagent-based fluorometric assay relative to DMSO. The format is ADME. Put shortly:
as §1

The target of another data set is T4, Protein-lysine 6-oxidase (Bos taurus, UniProt P33072).
T4 sequence (P33072 whole entry): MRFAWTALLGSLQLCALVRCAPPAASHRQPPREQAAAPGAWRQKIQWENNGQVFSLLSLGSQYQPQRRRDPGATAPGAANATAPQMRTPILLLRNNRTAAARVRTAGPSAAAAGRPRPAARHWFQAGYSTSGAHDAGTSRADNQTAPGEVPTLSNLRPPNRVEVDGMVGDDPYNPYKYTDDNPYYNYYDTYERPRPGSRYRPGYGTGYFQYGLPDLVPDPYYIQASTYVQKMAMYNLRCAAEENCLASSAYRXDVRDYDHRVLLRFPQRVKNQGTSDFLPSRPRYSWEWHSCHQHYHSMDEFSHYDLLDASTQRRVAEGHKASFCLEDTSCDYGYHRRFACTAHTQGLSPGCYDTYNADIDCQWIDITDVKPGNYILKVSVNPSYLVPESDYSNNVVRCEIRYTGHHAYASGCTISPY
Nature of the data set: Inhibition of LOX in bovine aorta using putrescine as substrate preincubated with enzyme for 30 mins followed by substrate addition and measured every 2.5 mins for 30 mins by Amplex-Red oxidation assay. It is filed as tissue-based. The following applies: read-out: pIC50 (converted). Put shortly: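 LOX extracted from calf aorta after PBS washing with 4 M urea/50 mM borate pH 8.2, concentrated on 10 kDa filters into 1.2 M urea/borate with protease inhibitors. Preincubated 30 min at 37 °C with compound, then Amplex Red/HRP with 10 mM putrescine; fluorescence read every 2.5 min for 30 min.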

In data set [5] the target is T2, Lysyl oxidase homolog 2. Briefly: Inhibition of recombinant human C-terminal His-tagged […] (1-774 residues) expressed in mouse myeloma cells using putrescine as substrate preincubated with enzyme for 30 mins followed by substrate addition and measured every 2.5 mins for 30 mins by Amplex-Red oxidation assay. The conditions noted are these: read-out: pIC50 (converted). In outline:
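LOXL2 enzyme preincubated with compound for 30 min at 37 °C, then Amplex Red (120 µM) / HRP (1.5 U/mL) mix containing 5 mM putrescine added. Buffer: 1.2 M urea, 50 mM sodium borate, pH 8.2. H2O2 fluorescence (ex 565/em 590) read every 2.5 min for 30 min at 37 °C; BAPN 100 µM as positive control; n≥2.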

A short description of data set [6]: Selectivity index, ratio of IC50 for recombinant human C-terminal His-tagged […] (1-774 residues) expressed in mouse myeloma cells to IC50 for LOX in bovine aorta.
The target of data set [7] is T5, Amine oxidase [flavin-containing] B (Homo sapiens, UniProt P27338).
T5 sequence (P27338 whole entry): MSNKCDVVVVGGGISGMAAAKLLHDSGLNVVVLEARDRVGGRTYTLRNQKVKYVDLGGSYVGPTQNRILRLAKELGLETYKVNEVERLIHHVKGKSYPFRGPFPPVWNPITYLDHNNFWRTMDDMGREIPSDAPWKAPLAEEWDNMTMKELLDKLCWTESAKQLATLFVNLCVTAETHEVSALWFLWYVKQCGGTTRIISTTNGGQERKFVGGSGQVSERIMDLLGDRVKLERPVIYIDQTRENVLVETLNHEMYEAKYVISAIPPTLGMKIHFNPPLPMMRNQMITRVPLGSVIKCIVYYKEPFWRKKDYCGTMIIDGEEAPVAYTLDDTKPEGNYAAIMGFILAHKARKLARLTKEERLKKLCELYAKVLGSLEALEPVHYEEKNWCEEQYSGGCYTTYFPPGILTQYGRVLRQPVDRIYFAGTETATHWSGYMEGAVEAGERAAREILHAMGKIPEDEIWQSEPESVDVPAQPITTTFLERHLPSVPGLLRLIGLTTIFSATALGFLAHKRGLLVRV
Briefly: Inhibition of recombinant human MAOB expressed in baculovirus infected in BTI cells using benzylamine as substrate preincubated with enzyme for 30 mins followed by substrate addition and measured every 2.5 mins for 30 mins by Amplex-Red oxidation assay. The following applies: read-out: pIC50 (converted).

The target of data set [8] is T3, Amine oxidase [copper-containing] 3. Briefly: Inhibition of recombinant human SSAO using benzylamine as substrate preincubated with enzyme for 30 mins followed by substrate addition and measured every 2.5 mins for 30 mins by Amplex-Red oxidation assay. The following applies: read-out: pIC50 (converted).
Data set [9] deals with T1, Lysyl oxidase homolog 2 (Homo sapiens). Nature of the data set: Time-dependent inhibition of recombinant human C-terminal His-tagged […] (1-774 residues) expressed in mouse myeloma cells assessed as inactivation constant using putrescine as substrate by kitz-wilson plot analysis. In outline: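 Recombinant human LOXL2 preincubated with inhibitor for varying times at 37 °C, then 5 mM putrescine added with 120 µM Amplex Red and 1.5 U/mL HRP. Buffer was 1.2 M urea, 50 mM sodium borate, pH 8.2. Fluorescence read every 2.5 min for 30 min. Apparent Ki and kinact derived by Kitz–Wilson analysis.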

The target is the same in data set [10]. Briefly: Substrate competitive inhibition of recombinant human C-terminal His-tagged […] (1-774 residues) expressed in mouse myeloma cells using different concentrations of putrescine as substrate preincubated with enzyme for 30 mins followed by substrate addition and measured every 2.5 mins for 30 mins by substrate competition based Amplex-Red oxidation assay. Put shortly:
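Recombinant LOXL2 incubated with inhibitor plus a range of putrescine concentrations before the reaction mix was added (120 µM Amplex Red, 1.5 U/mL HRP). Buffer was 1.2 M urea, 50 mM sodium borate, pH 8.2. Fluorescence (ex 565/em 590 nm) read every 2.5 min for 30 min at 37 °C.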

The target is the same in data set [11]. Nature of the data set: Irreversible inhibition of recombinant human C-terminal His-tagged […] (1-774 residues) expressed in mouse myeloma cells assessed as maximal inhibition at 30XIC50 incubated for 60 mins followed by 100-fold dilution prior to addition of putrescine as substrate and measured after 30 mins by jump dilution assay based Amplex-Red oxidation assay relative to control. In outline: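 LOXL2 soaked 60 min at 37 °C with inhibitor at 30× IC50. Diluted 50-fold in assay buffer (1.2 M urea, 50 mM borate, pH 8.2), then 1:2 with reaction mix of Amplex Red 120 µM, HRP 1.5 U/mL and putrescine. Read out 30 min after substrate addition (ex 565/em 590, 37 °C). Percent activity followed over time after dilution.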

The target is the same in data set [12]. Nature of the data set: Inhibition of recombinant human C-terminal His-tagged […] (1-774 residues) expressed in mouse myeloma cells at 10XIC50 preincubated with bound enzyme for 30 mins followed by drug wash-out and later incubated with putrescine substrate and measured after 30 mins by Amplex-Red oxidation assay. It is filed as cell-based.
Data set [13] has the same target. Briefly: Inhibition of recombinant human LOXL2 assessed as inhibition of collagen cross linking compound replenishment for 5 days and measured on day 7 by UPLC-ESI-MS/MS analysis.
The species named for a further data set is Homo sapiens. Briefly: Displacement of [3H]PK11195 from human recombinant peripheral benzodiazepine receptor at 10 uM incubated for 15 mins by scintillation counting method. Put shortly:
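Single-concentration screen at 10 µM in a panel of 119 enzyme and receptor targets under standard conditions; >50% inhibition of radioligand binding counted as a hit.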
(In general: In a radioligand displacement assay an active substance lowers the binding of a labelled ligand.)

Activity calls are given as the source filed them. The calls are words filed in the database; no cut-off is given here. Some results are limits rather than exact numbers.

As a reminder, the inhibition is the share of the control response that was lost under treatment.

On to `Cc1c(-c2cccc(S(=O)(=O)N(C)C)c2)c2cc(C(=O)O)ccc2n1C/C=C/CN.Cl`, for which the results for the “fold change (FC)” value (in data set [1]; on Lysyl oxidase homolog 2 [3]; in [4]) were 1.3, 6 and 1, respectively. The Activity in data set [2] was 75%. The IC50 on Protein-lysine 6-oxidase was 3.16 µM; on Lysyl oxidase homolog 2 [5], 0.794 µM.
`Cc1c(-c2cccc(S(=O)(=O)N(C)C)c2)c2ncccc2n1C/C(F)=C/CN.Cl`: the “fold change (FC)” value in data set [1] was 6.4; in data set [4] it was 1.6. Moreover, the results for the IC50 on Protein-lysine 6-oxidase and at Lysyl oxidase homolog 2 [5] were 1.26 µM and 0.02 µM, respectively. Also, the IC50 ratio in data set [6] worked out at 70.
Consider `CN(C)S(=O)(=O)c1ccc(OCc2cn(C/C(F)=C/CN)nn2)cc1.Cl`, for which the “fold change (FC)” value in [4] was above 4. Besides, the IC50 in data set [7] was 0.126 µM; on Protein-lysine 6-oxidase it was 0.794 µM; in data set [8], above 31.6 µM; on Lysyl oxidase homolog 2 [5] it was 0.0501 µM.
On to `Cc1c(-c2cccc(S(=O)(=O)N(C)C)c2)c2cc(C(=O)O)ccc2n1C/C(F)=C/CN`, for which, in [9], the Kinact was 0.89 min⁻¹. Besides, the inhibition entry in data set [10] and in data set [12] was “Active” in each case. For the same compound, the Imax in [11] is above 80%. Further, the inhibition entry in data set [13] was “Dose-dependent effect”; in the data set listed under Homo sapiens, above 50%. Moreover, the IC50 ratio in data set [6] was above 300.
